Data from ChEMBL document CHEMBL3763041, “Design and synthesis of new imidazo[1,2-a]pyridine and imidazo[1,2-a]pyrazine derivatives with antiproliferative activity against melanoma cells” (Eur J Med Chem, 2016).
pIC50: −log10 of the molar value.

Legend:
[1] = Antiproliferative activity against human A375P cells expressing BRAF V600E mutant after 72 hrs by CellTiter-Glo assay; type: functional, cell-based
[2] = biological target: Serine/threonine-protein kinase B-raf (Homo sapiens, UniProt P15056); test: Inhibition of wild-type B-Raf (unknown origin) using MEK1 K97M as substrate preincubated for 90 mins followed by substrate addition measured after 1 hr by fluorescence polarization assay
Outline: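 After ATP-containing solution was added, the reaction ran 1 h at room temperature. It was stopped with ADP detection mix (EDTA, ADP² antibody, 3 nM ADP Alexa633 tracer).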

[3] = biological target: Serine/threonine-protein kinase B-raf (Homo sapiens, UniProt P15056, V600E); test: Inhibition of B-Raf V600E mutant (unknown origin) using MEK1 K97M as substrate preincubated for 90 mins followed by substrate addition measured after 1 hr by fluorescence polarization assay
Outline: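 Reactions used 30 nM B-Raf(V600E) enzyme with MEK1 K97M substrate. Kinase reaction ran 1 h at room temperature after ATP-containing solution was added. It was stopped with ADP detection mix (20 mM HEPES pH 7.5, 40 mM EDTA, 10 mM MgCl₂, 0.02% Brij 35, ADP² antibody, 3 nM ADP Alexa633 tracer).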

A549 = test: Antiproliferative activity against human A549 cells after 72 hrs by CellTiter-Glo assay; type: functional, cell-based; conditions: A549, 72 h
NCI-H358 = test: Antiproliferative activity against human NCI-H358 cells after 72 hrs by CellTiter-Glo assay; type: functional, cell-based; conditions: NCI-H358, 72 h
[4] = Antiproliferative activity against human HKE3 cells after 72 hrs by CellTiter-Glo assay; type: functional, cell-based; conditions: HKE3, 72 h
[5] = Antiproliferative activity against human PC-9ER cells after 72 hrs by CellTiter-Glo assay; type: functional, cell-based
[6] = Antiproliferative activity against human HCT116 cells after 72 hrs by CellTiter-Glo assay; type: functional, cell-based; conditions: HCT-116, 72 h
[7] = Antiproliferative activity against human PC9 cells after 72 hrs by CellTiter-Glo assay; type: functional, cell-based; conditions: PC-9, 72 h

Sequence of Serine/threonine-protein kinase B-raf (Homo sapiens, UniProt P15056, V600E) (P15056 2-766 V600E limits assumed): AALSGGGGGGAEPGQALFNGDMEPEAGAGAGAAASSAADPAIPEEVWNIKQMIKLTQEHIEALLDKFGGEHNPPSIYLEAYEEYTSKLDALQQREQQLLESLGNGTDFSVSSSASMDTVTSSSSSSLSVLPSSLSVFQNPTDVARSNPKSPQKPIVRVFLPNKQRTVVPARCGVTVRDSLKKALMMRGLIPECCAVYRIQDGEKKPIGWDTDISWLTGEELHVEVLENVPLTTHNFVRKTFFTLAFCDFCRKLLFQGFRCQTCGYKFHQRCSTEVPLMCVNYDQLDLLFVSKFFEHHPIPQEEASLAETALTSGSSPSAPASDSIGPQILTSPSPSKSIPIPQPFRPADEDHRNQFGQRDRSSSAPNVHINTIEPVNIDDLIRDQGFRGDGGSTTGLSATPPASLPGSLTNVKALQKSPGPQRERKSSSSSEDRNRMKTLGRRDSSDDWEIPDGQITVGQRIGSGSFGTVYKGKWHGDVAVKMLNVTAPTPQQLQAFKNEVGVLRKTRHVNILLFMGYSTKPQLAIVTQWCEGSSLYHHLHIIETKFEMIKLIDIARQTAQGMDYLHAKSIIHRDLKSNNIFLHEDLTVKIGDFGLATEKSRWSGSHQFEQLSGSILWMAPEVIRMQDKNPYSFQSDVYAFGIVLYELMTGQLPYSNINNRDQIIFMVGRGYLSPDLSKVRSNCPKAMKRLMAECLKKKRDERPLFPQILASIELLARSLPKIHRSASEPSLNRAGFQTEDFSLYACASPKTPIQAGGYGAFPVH
Sequence of Serine/threonine-protein kinase B-raf (Homo sapiens, UniProt P15056) (P15056 whole entry): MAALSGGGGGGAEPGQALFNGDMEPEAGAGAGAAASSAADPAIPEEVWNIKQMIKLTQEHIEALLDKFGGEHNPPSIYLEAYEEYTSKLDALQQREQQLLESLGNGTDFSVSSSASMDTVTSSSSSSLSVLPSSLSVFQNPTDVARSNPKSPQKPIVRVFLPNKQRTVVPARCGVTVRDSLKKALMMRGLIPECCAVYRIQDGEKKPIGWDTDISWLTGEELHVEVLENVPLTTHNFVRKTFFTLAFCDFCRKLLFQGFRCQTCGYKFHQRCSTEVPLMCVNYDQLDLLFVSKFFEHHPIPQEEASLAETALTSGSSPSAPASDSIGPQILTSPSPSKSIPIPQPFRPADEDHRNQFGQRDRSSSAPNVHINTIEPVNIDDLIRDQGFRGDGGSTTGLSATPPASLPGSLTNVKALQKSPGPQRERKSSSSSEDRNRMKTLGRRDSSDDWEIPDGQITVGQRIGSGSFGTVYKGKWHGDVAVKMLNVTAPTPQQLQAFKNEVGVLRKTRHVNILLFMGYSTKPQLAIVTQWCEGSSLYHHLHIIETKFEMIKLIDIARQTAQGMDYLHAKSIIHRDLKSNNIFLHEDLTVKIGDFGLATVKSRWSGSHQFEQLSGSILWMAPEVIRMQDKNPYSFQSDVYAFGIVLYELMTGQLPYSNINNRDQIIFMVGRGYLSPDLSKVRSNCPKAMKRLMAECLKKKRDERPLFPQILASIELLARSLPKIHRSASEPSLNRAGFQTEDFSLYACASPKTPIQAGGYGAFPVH

Structure (SMILES): O=C(Nc1cccc(-c2cnc3c(NC(=O)c4ccc(Br)cc4)nccn23)c1)Nc1ccc(F)cc1F
- pIC50 [1]: 5.43

Structure (SMILES): O=C(Nc1cccc(-c2cnc3c(NC(=O)c4cc(C(F)(F)F)cc(C(F)(F)F)c4)nccn23)c1)Nc1ccc(F)cc1F
- pIC50 [1]: 6.96

Structure (SMILES): O=C(Nc1cccc(-c2cnc3c(NC(=O)c4ccc(F)c(C(F)(F)F)c4)nccn23)c1)Nc1ccc(F)cc1F
- pIC50 [1]: 6.39

Structure (SMILES): O=C(Nc1cccc(-c2cnc3c(NC(=O)c4cccc(C(F)(F)F)c4)nccn23)c1)Nc1ccc(Cl)c(C(F)(F)F)c1
- pIC50 [1]: 6.25

Structure (SMILES): O=C(Nc1cccc(-c2cnc3c(NC(=O)c4ccc(F)c(C(F)(F)F)c4)nccn23)c1)Nc1ccc(Cl)c(C(F)(F)F)c1
- pIC50 [1]: 7.22
- pIC50 [2]: < 4.90
- pIC50 [3]: 5.30

Structure (SMILES): O=C(Nc1cccc(-c2cnc3c(NC(=O)c4ccc(C(F)(F)F)cc4)nccn23)c1)Nc1ccc(Cl)c(C(F)(F)F)c1
- pIC50 [1]: 5.76

Structure (SMILES): O=C(Nc1cccc(-c2cnc3c(NC(=O)c4ccccc4)nccn23)c1)Nc1ccc(F)cc1F
- pIC50 [1]: 5.70

Structure (SMILES): O=C(Nc1cccc(-c2cnc3c(NC(=O)c4ccccc4)nccn23)c1)Nc1ccc(Cl)c(C(F)(F)F)c1
- pIC50 [1]: 5.85

Structure (SMILES): O=C(Nc1cccc(-c2cnc3c(NC(=O)c4ccc(Cl)c(Cl)c4)nccn23)c1)Nc1ccc(F)cc1F
- pIC50 [1]: 5.72

Structure (SMILES): O=C(Nc1cccc(-c2cnc3c(NC(=O)c4cc(Cl)c(F)c(Cl)c4)nccn23)c1)Nc1ccc(F)cc1F
- pIC50 [1]: 6.41

Structure (SMILES): O=C(Nc1cccc(-c2cnc3c(NC(=O)c4cc(Cl)cc(Cl)c4)nccn23)c1)Nc1ccc(F)cc1F
- pIC50 [1]: 7.22
- pIC50 (A549): 5.58
- pIC50 (NCI-H358): 5.38
- pIC50 [4]: 6.21
- pIC50 [2]: < 4.90
- pIC50 [3]: < 4.90
- pIC50 [5]: 5.59
- pIC50 [6]: 6.06
- pIC50 [7]: 5.56

Structure (SMILES): O=C(Nc1cccc(-c2cnc3c(NC(=O)c4ccc(F)c(Cl)c4)nccn23)c1)Nc1ccc(F)cc1F
- pIC50 [1]: 5.81

Structure (SMILES): O=C(Nc1cccc(-c2cnc3c(NC(=O)c4ccc(Cl)c(C(F)(F)F)c4)nccn23)c1)Nc1ccc(F)cc1F
- pIC50 [1]: 6.10

Structure (SMILES): O=C(Nc1cccc(-c2cnc3c(NC(=O)c4cc(F)cc(F)c4)nccn23)c1)Nc1ccc(Cl)c(C(F)(F)F)c1
- pIC50 [1]: 5.71

Structure (SMILES): O=C(Nc1cccc(-c2cnc3c(NC(=O)c4cc(Cl)cc(Cl)c4)nccn23)c1)c1ccc(Cl)c(C(F)(F)F)c1
- pIC50 [1]: 7.40
- pIC50 (A549): 5.49
- pIC50 (NCI-H358): 5.38
- pIC50 [4]: 6.08
- pIC50 [2]: < 4.90
- pIC50 [3]: < 4.90
- pIC50 [5]: 5.44
- pIC50 [6]: 5.74
- pIC50 [7]: 5.44

Structure (SMILES): O=C(Nc1cccc(-c2cnc3c(NC(=O)c4ccc(F)c(Cl)c4)nccn23)c1)Nc1ccc(Cl)c(C(F)(F)F)c1
- pIC50 [1]: 5.89

Structure (SMILES): O=C(Nc1cccc(-c2cnc3c(NC(=O)c4cc(F)cc(F)c4)nccn23)c1)Nc1ccc(F)cc1F
- pIC50 [1]: 5.24

Structure (SMILES): O=C(Nc1cccc(-c2cnc3c(NC(=O)c4cccc(Cl)c4Cl)nccn23)c1)Nc1ccc(F)cc1F
- pIC50 [1]: 6.77

Structure (SMILES): O=C(Nc1cccc(-c2cnc3c(NC(=O)c4ccc(OC(F)(F)F)cc4)nccn23)c1)Nc1ccc(F)cc1F
- pIC50 [1]: 5.42

Structure (SMILES): Cc1ccc(C(=O)Nc2nccn3c(-c4cccc(NC(=O)Nc5ccc(F)cc5F)c4)cnc23)cc1Cl
- pIC50 [1]: 5.70

Structure (SMILES): O=C(Nc1cccc(-c2cnc3c(NC(=O)c4cc(C(F)(F)F)cc(C(F)(F)F)c4)nccn23)c1)Nc1ccc(Cl)c(C(F)(F)F)c1
- pIC50 [1]: 8.00
- pIC50 (A549): 4.98
- pIC50 (NCI-H358): 5.12
- pIC50 [4]: 5.20
- pIC50 [2]: < 4.90
- pIC50 [3]: < 4.90
- pIC50 [5]: 4.84
- pIC50 [6]: 5.27
- pIC50 [7]: 4.94

Structure (SMILES): Cc1ccc(C(=O)Nc2nccn3c(-c4cccc(NC(=O)Nc5ccc(Cl)c(C(F)(F)F)c5)c4)cnc23)cc1Cl
- pIC50 [1]: 5.94

Structure (SMILES): Cc1cc(C)cc(C(=O)Nc2nccn3c(-c4cccc(NC(=O)Nc5ccc(F)cc5F)c4)cnc23)c1
- pIC50 [1]: 6.92

Structure (SMILES): COc1ccc(NC(=O)Nc2cccc(-c3cnc4c(N)nccn34)c2)cc1
- pIC50 [1]: 5.52

Structure (SMILES): O=C(Nc1cccc(-c2cnc3c(NC(=O)c4cccc(C(F)(F)F)c4)nccn23)c1)Nc1ccc(F)cc1F
- pIC50 [1]: 6.36

Structure (SMILES): O=C(Nc1cccc(-c2cnc3c(NC(=O)c4ccc(C(F)(F)F)cc4)nccn23)c1)Nc1ccc(F)cc1F
- pIC50 [1]: 5.56

Structure (SMILES): O=C(Nc1cccc(-c2cnc3c(NC(=O)c4cc(Cl)cc(Cl)c4)nccn23)c1)Nc1ccc(Cl)c(C(F)(F)F)c1
- pIC50 [1]: 7.52
- pIC50 (A549): 5.07
- pIC50 (NCI-H358): 5.07
- pIC50 [4]: 5.00
- pIC50 [2]: < 4.90
- pIC50 [3]: < 4.90
- pIC50 [5]: 5.10
- pIC50 [6]: 5.02
- pIC50 [7]: 4.94

Structure (SMILES): O=C(Nc1cccc(-c2cnc3c(NC(=O)c4cccc(OC(F)(F)F)c4)nccn23)c1)Nc1ccc(F)cc1F
- pIC50 [1]: 6.02

Structure (SMILES): CCCS(=O)(=O)Nc1ccc(F)c(C(=O)c2c[nH]c3ncc(-c4ccc(Cl)cc4)cc23)c1F [VEMURAFENIB]
- pIC50 [1]: 6.43
